# Reference: ChEMBL document CHEMBL1122169, “Inhibition of rat hepatic microsomal aminopyrine N-demethylase activity by benzimidazole derivatives. Quantitative structure-activity relationships” (J Med Chem, 1982)
# Key:
# [1] = Partition coefficient (logP); format: physicochemical; details: octanol/water
# Cytochrome P450 2B1 = target: T1, Cytochrome P450 2B1 (Rattus norvegicus, UniProt P00176); experiment: Inhibitory potency to aminopyrine N-demethylase activity (P450) in hepatic microsomes from phenobarbitone-induced rats.; format: ADME, Liver; details: read-out: pI50 (converted)
# T1 sequence (P00176 whole entry): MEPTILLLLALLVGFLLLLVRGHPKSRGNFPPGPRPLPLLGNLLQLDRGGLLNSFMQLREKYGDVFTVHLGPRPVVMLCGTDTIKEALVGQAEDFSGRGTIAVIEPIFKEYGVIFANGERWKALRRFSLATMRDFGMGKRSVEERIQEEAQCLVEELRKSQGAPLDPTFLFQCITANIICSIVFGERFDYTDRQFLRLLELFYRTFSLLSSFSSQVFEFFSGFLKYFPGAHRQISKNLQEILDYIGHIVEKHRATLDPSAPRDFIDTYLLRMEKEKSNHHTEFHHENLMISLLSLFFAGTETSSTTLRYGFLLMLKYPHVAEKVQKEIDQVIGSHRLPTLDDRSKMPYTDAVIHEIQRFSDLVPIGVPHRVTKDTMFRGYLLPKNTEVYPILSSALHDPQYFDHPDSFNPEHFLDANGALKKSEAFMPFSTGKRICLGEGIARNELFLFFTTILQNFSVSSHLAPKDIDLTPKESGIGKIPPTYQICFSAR
# How it was run: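 Microsomes (105000g pellet) from livers of male Wistar rats (100–150 g) given phenobarbitone ip on consecutive days. A 3.0 mL mix in 0.1 M K phosphate, pH 7.4, held aminopyrine 1.61 μmol, NADPH-generating system, semicarbazide and 5.6 mg protein, run 15 min. Formaldehyde was read by Nash/Hantzsch. Inhibitor went in DMSO or 0.07 M HCl, with solvent in controls. I50 came from seven concentrations.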
logP [1],IC50 (Cytochrome P450 2B1),Compound
1.69,,Cc1nc2ccc([N+](=O)[O-])cc2[nH]1
3.06,100 µM,Cc1nc2c([N+](=O)[O-])cc(Cl)cc2[nH]1
4.42,11 µM,Brc1cccc(Br)c1OCc1nc2ccccc2[nH]1
3.17,81.3 µM,Clc1cc2nc[nH]c2cc1Cl
7.43,22.9 µM,CCCCCCCCCCCCCc1nc2ccccc2[nH]1
4.06,30.2 µM,c1ccc2c(c1)c1c(c3ccccc32)=NCN=1
4.79,18.2 µM,c1ccc2cc(Cc3nc4ccccc4[nH]3)ccc2c1
1.93,,CCc1nc2ccccc2[nH]1
2.61,,CCCCCc1nc2cc(NC(C)=O)ccc2[nH]1
2.43,,CCCc1nc2ccccc2[nH]1
2.91,,CC(C)Cc1nc2ccccc2[nH]1
2.01,,O=[N+]([O-])c1cccc2[nH]cnc12
2.41,,CC(C)c1nc2ccccc2[nH]1
4.52,11 µM,Brc1ccc(OCc2nc3ccccc3[nH]2)c(Br)c1
3.93,32.4 µM,CCCCCCc1nc2ccccc2[nH]1
1.47,,OC(c1ccccc1)c1nc2ccccc2[nH]1 (stereo not given)
2.02,,c1ccc2[nH]c(C3CC3)nc2c1
4.43,30.2 µM,Cc1cc(OCc2nc3ccccc3[nH]2)cc(C)c1Cl
5.4,44.7 µM,CCCCCCCc1nc2cc(C)c(C)cc2[nH]1
1.88,67.6 µM,CCOc1ccc2[nH]cnc2c1
2.4,,Cc1nc2cc(C)c(C)cc2[nH]1
2.38,,Clc1ccc2[nH]cnc2c1
4.96,15.1 µM,c1ccc(CCCCc2nc3ccccc3[nH]2)cc1
3.22,81.3 µM,Cc1nc2cc(Cl)c(Cl)cc2[nH]1
3.33,26.9 µM,Clc1ccccc1OCc1nc2ccccc2[nH]1

logP [1],IC50 (Cytochrome P450 2B1),Compound
3.43,,CCCCCc1nc2ccccc2[nH]1
2.68,26.9 µM,O=C(Nc1cc(Cl)cc2nc[nH]c12)c1ccccc1
2.03,,Fc1ccc2[nH]cnc2c1
4.94,41.7 µM,CCCCCCCc1nc2cc(C)ccc2[nH]1
3.46,91.2 µM,c1ccc(Cc2nc3ccccc3[nH]2)cc1 [BENDAZOL]
3.01,,O=[N+]([O-])c1cc(Cl)cc2[nH]cnc12
2.72,53.7 µM,c1ccc2c3c(ccc2c1)=NCN=3
4.8,25.1 µM,c1ccc2c(Cc3nc4ccccc4[nH]3)cccc2c1
2.66,69.2 µM,c1ccc(OCc2nc3ccccc3[nH]2)cc1
3.26,53.7 µM,Clc1cc(Cl)c2[nH]cnc2c1
3.9,55 µM,CCCCc1nc2cc(C)c(C)cc2[nH]1
4.43,,CCCCCCCc1nc2ccccc2[nH]1
3.16,25.1 µM,c1ccc(OCCc2nc3ccccc3[nH]2)cc1
3.96,38.9 µM,c1ccc(CCc2nc3ccccc3[nH]2)cc1
4.46,19.1 µM,c1ccc(CCCc2nc3ccccc3[nH]2)cc1
3.59,25.1 µM,Clc1ccc(OCc2nc3ccccc3[nH]2)cc1
3.77,21.9 µM,Brc1ccc(OCc2nc3ccccc3[nH]2)cc1
6.43,,CCCCCCCCCCCc1nc2ccccc2[nH]1
-0.06,,NCc1nc2ccccc2[nH]1
3.12,44.7 µM,Cc1ccc(OCc2nc3ccccc3[nH]2)cc1
1.86,,Cc1cccc2[nH]cnc12
1.27,,CC(=O)Nc1cc(Cl)cc2[nH]c(C)nc12
1.43,,Cc1nc2ccccc2[nH]1
3.5,25.7 µM,Cc1cc(C)cc(OCc2nc3ccccc3[nH]2)c1
2.43,20 µM,O=C(c1ccccc1)c1ccc2[nH]cnc2c1

logP [1],IC50 (Cytochrome P450 2B1),Compound
2.86,,CC(C)(C)c1nc2ccccc2[nH]1
3.4,,CCCc1nc2cc(C)c(C)cc2[nH]1
4.26,28.2 µM,Clc1cccc(OCc2nc3ccccc3[nH]2)c1Cl
2.38,64.6 µM,c1ccc(-c2nc3ccccc3[nH]2)nc1
1.7,,c1cncc(-c2nc3ccccc3[nH]2)c1
2.9,,CCc1nc2cc(C)c(C)cc2[nH]1
2.87,55 µM,c1ccc(-c2nc3ccccc3[nH]2)cc1
2.44,,CCc1nc2ccc(C)cc2[nH]1
1.94,,Cc1ccc2nc(C)[nH]c2c1
3.4,25.7 µM,Cc1ccc(OCc2nc3ccccc3[nH]2)cc1C
3.51,12 µM,Brc1ccccc1OCc1nc2ccccc2[nH]1
1.89,,Cc1ccc2[nH]cnc2c1
2.93,,CCCCc1nc2ccccc2[nH]1
1.93,56.2 µM,CCOc1ccc2[nH]c(C)nc2c1
4.93,28.8 µM,CCCCCCCCc1nc2ccccc2[nH]1
2.43,,Cc1nc2cc(Cl)ccc2[nH]1
0.61,,CC(=O)Nc1ccc2nc(C)[nH]c2c1
3.31,100 µM,Cc1nc2cc(Cl)cc(Cl)c2[nH]1
3.39,91.2 µM,c1ccc2[nH]c(C3CCCCC3)nc2c1
3.14,28.8 µM,Cc1cccc(OCc2nc3ccccc3[nH]2)c1
2.11,,CCCCC(=O)Nc1ccc2nc(C)[nH]c2c1
3.19,,Cc1nc2cc(NC(=O)c3ccccc3)ccc2[nH]1
2.36,,Cc1nc2c(C)c(C)ccc2[nH]1
3.59,67.6 µM,CCc1ccc(OCc2nc3ccccc3[nH]2)cc1
2.39,,FC(F)(F)c1nc2ccccc2[nH]1

Compound,logP [1],IC50 (Cytochrome P450 2B1)
Cc1cccc(Cc2nc3ccccc3[nH]2)c1C,5.23,53.7 µM
O=[N+]([O-])c1ccc2[nH]cnc2c1,1.64,
Clc1ccc(Cc2nc3ccccc3[nH]2)c(Cl)c1,5.32,15.1 µM
ClCc1nc2ccccc2[nH]1,1.15,
Clc1cccc(Cc2nc3ccccc3[nH]2)c1,4.44,22.9 µM
c1ccc2[nH]cnc2c1 [BENZIMIDAZOLE],1.38,
